Calls of active or inactive are those of the source. The rule behind the calls is not given here.
What was measured:
HeLa [1] = experiment: Induction of mitochondrial membrane potential loss in human HeLa cells assessed as cells with polarized mitochondrial membrane at 10 nM after 24 hrs by JC-1 dye-based flow cytometric analysis (reference value: 94.3 %); format: functional
HeLa [2] = experiment: Induction of apoptosis in human HeLa cells assessed as late apoptotic cells at 10 nM measured after 48 hrs by Annexin V-FITC/propidium iodide staining based flow cytometry (reference value: 6.07 %); format: functional
HUVEC [3] = experiment: Antivascular activity against HUVEC assessed as inhibition of capillary like tube formation at 10 nM incubated for 1 hr by matrigel based assay; format: functional, cell-based; conditions: Homo sapiens
Procedure, shortened: (§1)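 HUVECs used at passages 1–6 in M200 with low-serum growth supplement. 6 x 10^4 cells seeded on gelled Matrigel (37 °C, 30 min) and left 6 h to form tubes. Preformed networks then treated 1 h at 10 or 100 nM and photographed at five fields per well. Image analysis gave segment length, mesh area and number, covered area and branch points; three independent experiments.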

HeLa [4] = experiment: Induction of cell cycle arrest at G2/M phase in human HeLa cells assessed as increase in cyclin B1 expression after 24 to 48 hrs by Western blot analysis; format: functional, cell-based; conditions: dose 10-50 nM, time 24-48 hrs
Procedure, shortened: (§2)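 HeLa cells treated 24 or 48 h, then washed in cold PBS and lysed in 0.1% Triton X-100/RNase A at 0 °C. Lysates were cleared at 15,000 x g. 10 µg protein was run on SDS-PAGE and blotted to PVDF, blocked in 5% BSA, and probed 2 h at room temperature with primary antibodies. HRP secondary and ECL detection followed; β-actin reprobe served as loading control.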

HUVEC [5] = experiment: Antivascular activity against HUVEC assessed as inhibition of capillary like tube formation at 100 nM incubated for 1 hr by matrigel based assay; format: functional, cell-based; conditions: Homo sapiens; procedure, shortened: as §1
Daoy [6] = experiment: Potency index, ratio of CA-4 IC50 to compound IC50 for human Daoy cells assessed as inhibition of cell growth; format: functional
HeLa [7] = experiment: Induction of apoptosis in human HeLa cells assessed as viable cells at 10 nM measured after 24 hrs by Annexin V-FITC/propidium iodide staining based flow cytometry (reference value: 89.57 %); format: functional; conditions: read-out: Activity
HeLa [8] = experiment: Induction of mitochondrial membrane potential loss in human HeLa cells assessed as cells with depolarized mitochondrial membrane at 10 nM after 48 hrs by JC-1 dye-based flow cytometric analysis (reference value: 5.7 %); format: functional
HUVEC [9] = experiment: Antivascular activity against HUVEC assessed as effect on segment length in preformed capillary like tube network at 10 nM incubated for 1 hr by imaging analysis; format: functional, cell-based; conditions: Homo sapiens; procedure, shortened: as §1
[10] = Cytotoxicity against PHA-stimulated human PBL assessed as inhibition of cell growth; format: cell-based; conditions: PHA-stimulated peripheral blood lymphocytes (PBL)
Procedure, shortened: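 Peripheral blood lymphocytes from healthy donors, tested either unstimulated or stimulated with PHA; DMSO ≤0.25% final. Values are mean ± SEM of three separate experiments.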

[11] = Inhibition of bovine brain tubulin polymerisation preincubated with compound followed by GTP addition and measured after 20 mins by turbidimetry based spectrophotometric method; format: tissue-based, Bos taurus
Procedure, shortened: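 Bovine brain tubulin (10 µM) in glutamate buffer, preincubated with varying compound concentrations at 30 °C, then cooled to 0 °C. GTP added to 0.4 mM final, then warmed to 30 °C in a recording spectrophotometer. Assembly followed by turbidity at 350 nm.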

SEM cells = experiment: Potency index, ratio of CA-4 IC50 to compound IC50 for human SEM cells assessed as inhibition of cell growth; format: functional
HeLa [12] = experiment: Induction of apoptosis in human HeLa cells assessed as increase in bcl-2 phosphorylation at 10 nM after 48 hrs by Western blot analysis; format: functional, cell-based; procedure, shortened: as §2
[13] = Toxicity in C57BL/6 mouse implanted with mouse E0771 cells assessed as reduction in body weight at 15 mg/kg, ip administered every other day; format: organism-based; conditions: in vivo
Procedure, shortened: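 Seven-week-old female C57BL/6 mice received 4 × 10^5 E0771 cells orthotopically into the mammary fat pad. Once tumors were palpable, mice were randomized and given ip injections every other day (15 or 5 mg/kg, or vehicle DMSO; CA-4P 30 mg/kg as reference). Body weight was followed during treatment; n = 5 mice/group.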

HeLa [14] = experiment: Downregulation of BubR1 expression in human HeLa cells at 10 nM after 48 hrs by Western blot analysis; format: functional, cell-based; procedure, shortened: as §2
Daoy [15] = experiment: Antiproliferative activity against human Daoy cells assessed as inhibition of cell growth; format: functional, cell-based
Procedure, shortened: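 Compounds from 10 mM DMSO stocks; final DMSO ≤0.25%. Growth inhibition of cancer cell lines read from dose-response curves; IC50 as mean ± SEM of at least three independent experiments.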

HeLa [16] = experiment: Antiproliferative activity against human HeLa cells assessed as inhibition of cell growth; format: functional, cell-based
Procedure, shortened: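 Growth inhibition of cancer cell lines read from dose-response curves; IC50 as mean ± SEM of at least three independent experiments.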

HeLa [17] = experiment: Induction of apoptosis in human HeLa cells assessed as viable cells at 10 nM measured after 48 hrs by Annexin V-FITC/propidium iodide staining based flow cytometry (reference value: 89.57 %); format: functional; conditions: read-out: Activity
HeLa [18] = experiment: Induction of cell cycle arrest in human HeLa cells assessed as accumulation at G2/M phase at 10 nM after 24 hrs by PI staining based flow cytometric analysis; format: functional
Procedure, shortened: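 HeLa cells treated 24 h, then fixed in cold 70% ethanol. They were lysed with 0.1% Triton X-100 plus RNase A and stained with PI for flow cytometric DNA content. Means ± SEM of two independent experiments.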

HeLa [19] = experiment: Induction of apoptosis in human HeLa cells assessed as increase in PARP cleavage at 10 nM after 24 hrs by Western blot analysis; format: functional, cell-based; procedure, shortened: as §2
Bos taurus = organism: Bos taurus; experiment: Inhibition of [3H]colchicine binding to bovine brain tubulin at 5 uM relative to control
Procedure, shortened: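 [3H]colchicine binding to purified tubulin, with tubulin at 0.5 µM and colchicine at 5 µM. Compounds tested at 5 and 0.5 µM. CA-4 was run in contemporaneous experiments for comparison.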

Question: With CCOc1ccc2c(C(=O)c3cc(OC)c(OC)c(OC)c3)c(N)oc2c1 as the compound, how does the Activity (HeLa [1]) read?
Answer: The Activity was 75.7%.

Question: And the Activity (HeLa [2])?
Answer: Its Activity is 23.53%.

Question: What about the Activity (HUVEC [3]) of the same compound?
Answer: The Activity was “Active”.

Question: And the Activity (HeLa [4])?
Answer: Its Activity is “Dose-dependent effect”.

Question: And the Activity (HUVEC [5])?
Answer: The Activity was “Active”.

Question: What about the “Ratio IC50” value (Daoy [6]) of the same compound?
Answer: Its value is 2460.

Question: What about the viability at 0.01 µM (HeLa [7]) of the same compound?
Answer: Its viability at 0.01 µM is 64.5%.

Question: And the Activity (HeLa [8])?
Answer: Its Activity is 54.7%.

Question: What about the Activity (HUVEC [9]) of the same compound?
Answer: The Activity was “Active”.

Question: And the GI50 [10]?
Answer: The GI50 was over 10000 nM.

Question: And the IC50 [11]?
Answer: The IC50 was 370 nM.

Question: What about the “Ratio IC50” value (SEM cells) of the same compound?
Answer: The value was 16.

Question: And the Activity (HeLa [12])?
Answer: The Activity was “Active”.

Question: And the Activity [13]?
Answer: Its Activity is “Non-Toxic”.

Question: And the Activity (HeLa [14])?
Answer: The Activity was “Active”.

Question: What about the IC50 (Daoy [15]) of the same compound?
Answer: The IC50 was 0.005 nM.

Question: What about the IC50 (HeLa [16]) of the same compound?
Answer: Its IC50 is 2.8 nM.

Question: What about the viability at 0.01 µM (HeLa [17]) of the same compound?
Answer: The viability at 0.01 µM was 31.3%.

Question: What about the Activity (HeLa [18]) of the same compound?
Answer: Its Activity is “Active”.

Question: What about the Activity (HeLa [19]) of the same compound?
Answer: Its Activity is “Active”.

Question: What about the inhibition (Bos taurus) of the same compound?
Answer: The inhibition was 99%.

— ChEMBL document CHEMBL4765328 (Eur J Med Chem, 2020)
